Laboratory results: the M2OR odorant receptor database

What was measured:
Settings in all cases: stereoisomer not certain
UniProt Q924H8 = target: T1, UniProt Q924H8
T1 sequence (whole entry): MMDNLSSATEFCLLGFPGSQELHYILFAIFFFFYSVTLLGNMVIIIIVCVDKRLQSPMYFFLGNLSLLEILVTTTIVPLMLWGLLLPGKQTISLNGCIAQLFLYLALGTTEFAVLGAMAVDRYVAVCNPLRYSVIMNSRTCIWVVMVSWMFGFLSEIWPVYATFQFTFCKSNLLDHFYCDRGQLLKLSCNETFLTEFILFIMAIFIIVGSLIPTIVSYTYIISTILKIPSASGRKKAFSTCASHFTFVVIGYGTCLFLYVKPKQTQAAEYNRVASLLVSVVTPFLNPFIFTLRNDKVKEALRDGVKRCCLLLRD
Outline: (§1)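 Each receptor–molecule pair is labelled responsive or non-responsive (inactive) according to whether the original authors judged the measured signal statistically different from baseline. The data were taken from the main text and supplementary material of published papers and checked for typos and inconsistencies. Assay methods differed by source, with transient luciferase assays in mammalian cell lines being common.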

UniProt Q9EPN9 = target: T2, UniProt Q9EPN9
T2 sequence (whole entry): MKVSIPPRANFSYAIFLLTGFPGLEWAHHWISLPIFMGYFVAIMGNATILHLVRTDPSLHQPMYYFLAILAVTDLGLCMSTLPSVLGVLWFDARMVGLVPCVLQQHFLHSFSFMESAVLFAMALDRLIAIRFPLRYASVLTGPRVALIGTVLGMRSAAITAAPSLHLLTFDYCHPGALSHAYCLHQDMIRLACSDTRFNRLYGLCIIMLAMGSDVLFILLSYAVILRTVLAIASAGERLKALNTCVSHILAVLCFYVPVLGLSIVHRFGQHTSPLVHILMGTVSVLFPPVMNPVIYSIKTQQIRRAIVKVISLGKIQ
Outline: as §1

UniProt Q9R0K2 = target: UniProt Q9R0K2
Outline: as §1

UniProt Q9WU86 = target: T3, UniProt Q9WU86
T3 sequence (whole entry): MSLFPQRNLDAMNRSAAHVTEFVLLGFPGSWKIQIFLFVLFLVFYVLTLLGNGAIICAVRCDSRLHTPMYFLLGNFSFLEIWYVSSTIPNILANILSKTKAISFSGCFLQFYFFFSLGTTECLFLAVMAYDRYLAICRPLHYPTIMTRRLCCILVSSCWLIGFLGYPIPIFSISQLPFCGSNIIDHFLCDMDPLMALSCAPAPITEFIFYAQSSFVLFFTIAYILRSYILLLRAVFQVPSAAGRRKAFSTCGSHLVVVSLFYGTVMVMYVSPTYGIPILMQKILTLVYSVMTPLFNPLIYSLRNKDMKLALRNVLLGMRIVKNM
Outline: as §1

UniProt Q9WVD9 = target: UniProt Q9WVD9
Outline: as §1

UniProt Q9WVN5 = target: T4, UniProt Q9WVN5
T4 sequence (whole entry): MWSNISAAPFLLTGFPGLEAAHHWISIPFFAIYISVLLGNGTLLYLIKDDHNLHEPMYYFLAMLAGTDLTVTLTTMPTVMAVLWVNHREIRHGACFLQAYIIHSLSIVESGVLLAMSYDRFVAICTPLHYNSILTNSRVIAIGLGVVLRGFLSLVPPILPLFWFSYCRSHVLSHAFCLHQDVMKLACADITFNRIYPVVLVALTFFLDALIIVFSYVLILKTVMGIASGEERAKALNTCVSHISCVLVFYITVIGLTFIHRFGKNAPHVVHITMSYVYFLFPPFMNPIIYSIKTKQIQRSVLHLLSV
Outline: as §1

UniProt Q924X8 = target: T5, UniProt Q924X8
T5 sequence (whole entry): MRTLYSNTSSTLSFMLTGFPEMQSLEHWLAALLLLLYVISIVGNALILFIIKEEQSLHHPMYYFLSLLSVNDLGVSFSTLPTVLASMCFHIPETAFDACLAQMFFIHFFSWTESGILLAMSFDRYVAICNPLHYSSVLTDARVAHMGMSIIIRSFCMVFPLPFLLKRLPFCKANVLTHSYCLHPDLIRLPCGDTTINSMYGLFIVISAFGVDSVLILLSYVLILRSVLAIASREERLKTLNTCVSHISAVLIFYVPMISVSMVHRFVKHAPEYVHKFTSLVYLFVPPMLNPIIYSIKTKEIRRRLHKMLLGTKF
Outline: as §1

UniProt Q99NH4 = target: T6, UniProt Q99NH4
T6 sequence (whole entry): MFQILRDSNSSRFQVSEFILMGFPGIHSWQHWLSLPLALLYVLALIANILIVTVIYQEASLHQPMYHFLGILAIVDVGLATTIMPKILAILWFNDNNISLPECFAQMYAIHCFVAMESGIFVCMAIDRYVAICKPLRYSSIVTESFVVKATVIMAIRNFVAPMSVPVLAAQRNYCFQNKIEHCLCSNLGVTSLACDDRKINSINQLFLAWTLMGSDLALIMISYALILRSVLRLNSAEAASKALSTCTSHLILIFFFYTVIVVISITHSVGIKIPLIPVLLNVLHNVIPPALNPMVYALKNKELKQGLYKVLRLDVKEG
Outline: as §1

UniProt Q9WU94 = target: T7, UniProt Q9WU94
T7 sequence (whole entry): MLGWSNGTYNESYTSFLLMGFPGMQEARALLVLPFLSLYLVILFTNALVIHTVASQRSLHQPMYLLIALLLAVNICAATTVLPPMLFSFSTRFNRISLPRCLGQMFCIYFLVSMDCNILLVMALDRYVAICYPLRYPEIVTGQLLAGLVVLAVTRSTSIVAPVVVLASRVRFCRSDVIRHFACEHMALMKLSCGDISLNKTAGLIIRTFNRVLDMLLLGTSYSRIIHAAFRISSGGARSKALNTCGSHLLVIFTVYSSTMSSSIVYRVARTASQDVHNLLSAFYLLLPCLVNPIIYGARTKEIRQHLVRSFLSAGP
Outline: as §1

UniProt Q9WVD7 = target: T8, UniProt Q9WVD7
T8 sequence (whole entry): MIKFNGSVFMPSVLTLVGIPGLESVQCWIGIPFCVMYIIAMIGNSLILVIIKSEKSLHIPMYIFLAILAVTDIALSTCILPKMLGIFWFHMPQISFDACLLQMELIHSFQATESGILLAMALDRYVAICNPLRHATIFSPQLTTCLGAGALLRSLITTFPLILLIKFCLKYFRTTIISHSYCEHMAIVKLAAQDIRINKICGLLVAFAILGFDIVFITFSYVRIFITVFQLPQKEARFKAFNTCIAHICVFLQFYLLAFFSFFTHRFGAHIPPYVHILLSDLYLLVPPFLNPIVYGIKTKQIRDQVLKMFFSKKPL
Outline: as §1

UniProt Q9EQB5 = target: UniProt Q9EQB5
Outline: as §1

Measured: odorant receptor agonist call

Chain of UniProt Q9WVD9 (Q9WVD9 as listed by the source): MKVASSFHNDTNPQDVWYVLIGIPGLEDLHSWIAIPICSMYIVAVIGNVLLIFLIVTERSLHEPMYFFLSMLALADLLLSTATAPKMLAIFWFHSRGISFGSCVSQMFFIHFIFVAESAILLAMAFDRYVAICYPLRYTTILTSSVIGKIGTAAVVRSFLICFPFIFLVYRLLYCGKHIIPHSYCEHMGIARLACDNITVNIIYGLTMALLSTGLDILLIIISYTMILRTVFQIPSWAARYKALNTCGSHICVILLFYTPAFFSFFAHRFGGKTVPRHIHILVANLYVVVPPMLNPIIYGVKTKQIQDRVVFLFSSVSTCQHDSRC
Chain of UniProt Q9R0K2 (Q9R0K2 as listed by the source): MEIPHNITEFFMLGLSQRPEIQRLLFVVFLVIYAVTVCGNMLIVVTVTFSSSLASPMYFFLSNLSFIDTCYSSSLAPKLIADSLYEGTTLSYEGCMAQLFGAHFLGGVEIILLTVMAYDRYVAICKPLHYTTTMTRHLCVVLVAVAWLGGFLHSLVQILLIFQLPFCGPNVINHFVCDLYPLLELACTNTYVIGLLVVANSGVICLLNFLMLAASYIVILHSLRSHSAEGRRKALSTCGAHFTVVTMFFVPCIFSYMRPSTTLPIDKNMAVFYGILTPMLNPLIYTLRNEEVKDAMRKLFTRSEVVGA
Chain of UniProt Q9EQB5 (Q9EQB5 as listed by the source): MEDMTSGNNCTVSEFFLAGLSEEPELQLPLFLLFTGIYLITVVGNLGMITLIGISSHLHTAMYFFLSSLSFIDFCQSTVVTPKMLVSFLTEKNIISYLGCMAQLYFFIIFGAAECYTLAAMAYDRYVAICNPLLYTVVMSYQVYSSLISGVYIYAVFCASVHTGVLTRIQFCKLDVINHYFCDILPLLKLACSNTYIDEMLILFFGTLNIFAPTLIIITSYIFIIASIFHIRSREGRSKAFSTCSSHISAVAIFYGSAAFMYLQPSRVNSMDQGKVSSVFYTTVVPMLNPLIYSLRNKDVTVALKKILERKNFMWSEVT

CCCCCCCCC=CC=O
inactive: UniProt Q924H8

O=C1Cc2ccccc2O1
inactive: UniProt Q924H8 | UniProt Q9EPN9 | UniProt Q9R0K2 | UniProt Q9WU86 | UniProt Q9WVD9
active: UniProt Q9WVN5

O=C(O)CCCCCBr
active: UniProt Q924X8 | UniProt Q9WVD7
inactive: UniProt Q924H8 | UniProt Q99NH4 | UniProt Q9WU94

CCCCCCC(=O)OCCCC
inactive: UniProt Q924H8

CC(=O)C=CC1=C(C)CCCC1(C)C
inactive: UniProt Q924H8

CCCCCCCO
not listed: UniProt Q9EQB5
inactive: all other assays above

CCCCCCOC(C)=O
inactive: UniProt Q924H8 | UniProt Q9EPN9 | UniProt Q9R0K2 | UniProt Q9WU86 | UniProt Q9WVD9 | UniProt Q9WVN5

CCCC(=O)C(C)=O
inactive: UniProt Q924H8 | UniProt Q9EPN9 | UniProt Q9R0K2 | UniProt Q9WU86 | UniProt Q9WVD9 | UniProt Q9WVN5

O=C([O-])CCC(=O)[O-].[H+].[H+]
inactive: UniProt Q99NH4

CCCCCCCCCCCC(=O)O
inactive: UniProt Q99NH4

CCC(=O)C(=O)CC
inactive: UniProt Q924H8 | UniProt Q9EPN9 | UniProt Q9R0K2 | UniProt Q9WU86 | UniProt Q9WVD9 | UniProt Q9WVN5

CCCCC(C)=O
inactive: UniProt Q924H8 | UniProt Q9EPN9 | UniProt Q9R0K2 | UniProt Q9WU86 | UniProt Q9WVD9 | UniProt Q9WVN5

CCCCCCCC(C)=O
inactive: UniProt Q924H8 | UniProt Q9EPN9 | UniProt Q9R0K2 | UniProt Q9WU86 | UniProt Q9WVD9 | UniProt Q9WVN5

CC1CCCCCCCCCCCCC(=O)C1 (centres undefined)
inactive: UniProt Q9EQB5

CCCCCCC(C)=O
inactive: UniProt Q924H8 | UniProt Q9EPN9 | UniProt Q9R0K2 | UniProt Q9WU86 | UniProt Q9WVD9 | UniProt Q9WVN5

O=C([O-])CCCCC(=O)[O-].[H+].[H+]
inactive: UniProt Q99NH4 | UniProt Q9WU94 | UniProt Q9WVD7
active: UniProt Q924X8

CCCC(C)=O
inactive: UniProt Q9EPN9 | UniProt Q9R0K2 | UniProt Q9WU86 | UniProt Q9WU94 | UniProt Q9WVD9 | UniProt Q9WVN5

CCCCOC(=O)C(C)OC(=O)CCC (centres undefined)
inactive: UniProt Q9EPN9 | UniProt Q9R0K2 | UniProt Q9WU86 | UniProt Q9WVD9 | UniProt Q9WVN5

CCCCCCCCS
inactive: UniProt Q924H8 | UniProt Q9EPN9 | UniProt Q9R0K2 | UniProt Q9WU86 | UniProt Q9WVD9 | UniProt Q9WVN5

O=C([O-])CCCC(=O)[O-].[H+].[H+]
inactive: UniProt Q99NH4

CCCCOC(=O)CCC
inactive: UniProt Q9WU94

C=CCOC(=O)CCCCCC
inactive: UniProt Q924H8 | UniProt Q9EPN9 | UniProt Q9R0K2 | UniProt Q9WU86 | UniProt Q9WVD9 | UniProt Q9WVN5

CC12CCC(CC1=O)C2(C)C (centres undefined)
inactive: UniProt Q924H8 | UniProt Q9EPN9 | UniProt Q9R0K2 | UniProt Q9WU86 | UniProt Q9WVD9 | UniProt Q9WVN5

CC(=O)OCC=C(C)C
inactive: UniProt Q924H8 | UniProt Q9EPN9 | UniProt Q9R0K2 | UniProt Q9WU86 | UniProt Q9WVD9 | UniProt Q9WVN5

CCCCC(=O)CC
inactive: UniProt Q924H8 | UniProt Q9EPN9 | UniProt Q9R0K2 | UniProt Q9WU86 | UniProt Q9WVD9 | UniProt Q9WVN5

O=C(c1ccccc1)c1ccccc1
inactive: UniProt Q924H8 | UniProt Q9EPN9 | UniProt Q9R0K2 | UniProt Q9WU86 | UniProt Q9WVD9 | UniProt Q9WVN5

O=C(O)CCCCCC(=O)O
active: UniProt Q924X8
inactive: UniProt Q99NH4 | UniProt Q9WU94 | UniProt Q9WVD7

O=c1ccc2ccccc2o1
inactive: UniProt Q9EPN9 | UniProt Q9R0K2 | UniProt Q9WVD9 | UniProt Q9WVN5
active: UniProt Q9WU86

CC(C)=CCCC(C)CCO (centres undefined)
inactive: UniProt Q924H8 | UniProt Q9EPN9 | UniProt Q9R0K2 | UniProt Q9WU86 | UniProt Q9WVD9 | UniProt Q9WVN5

CCCCCCCCCCC(=O)O
inactive: UniProt Q99NH4

CCCCCCCC(=O)[O-].[H+]
active: UniProt Q99NH4 | UniProt Q9WVD7
not listed: UniProt Q924H8 | UniProt Q9EQB5
inactive: all other assays above

CCOC(=O)C(C)C
inactive: UniProt Q924H8 | UniProt Q9EPN9 | UniProt Q9R0K2 | UniProt Q9WU86 | UniProt Q9WVD9 | UniProt Q9WVN5

CCCCOC=O
inactive: UniProt Q924H8 | UniProt Q9EPN9 | UniProt Q9R0K2 | UniProt Q9WU86 | UniProt Q9WVD9 | UniProt Q9WVN5

CCCCCO
not listed: UniProt Q924H8 | UniProt Q9EQB5
inactive: all other assays above

CCC(C(=O)O)c1ccccc1 (centres undefined)
inactive: UniProt Q9R0K2 | UniProt Q9WU86 | UniProt Q9WVD9 | UniProt Q9WVN5
active: UniProt Q9EPN9

CCCCCCC(=O)[O-].[H+]
inactive: UniProt Q924X8 | UniProt Q9EPN9 | UniProt Q9R0K2 | UniProt Q9WU86 | UniProt Q9WU94
active: UniProt Q9WVD7 | UniProt Q9WVD9 | UniProt Q9WVN5

O=C(O)CCCCCCCCCCC(=O)O
inactive: UniProt Q99NH4

CCCCCC(=O)CC
inactive: UniProt Q924H8 | UniProt Q9EPN9 | UniProt Q9R0K2 | UniProt Q9WU86 | UniProt Q9WVD9 | UniProt Q9WVN5

C=C(C)C1CCC(C)C(=O)C1 (centres undefined)
inactive: UniProt Q924H8 | UniProt Q9EPN9 | UniProt Q9R0K2 | UniProt Q9WU86 | UniProt Q9WVD9 | UniProt Q9WVN5

O=C(O)CCCCCCCCCC(=O)O
inactive: UniProt Q99NH4

O=C(O)CCCCCCCCCBr
inactive: UniProt Q99NH4

CCCCCCCCCS
active: UniProt Q924H8
inactive: UniProt Q9EPN9 | UniProt Q9R0K2 | UniProt Q9WU86 | UniProt Q9WVD9 | UniProt Q9WVN5

O=C(O)CCCBr
inactive: UniProt Q99NH4 | UniProt Q9WU94 | UniProt Q9WVD7
active: UniProt Q924X8

O=C(O)CCCCBr
active: UniProt Q924X8
inactive: UniProt Q99NH4 | UniProt Q9WU94 | UniProt Q9WVD7
